# Shown are actives, neighbours in structure and some others; about 3.3% of the full set was active somewhere.
# PMI act satM6P: increases human PMI activity with near-saturating mannose 6-phosphate. activation factor at 20 µM. AID 1216. coupled PMI enzyme assay, resazurin fluorescence, 20 min; active compounds read high; 1 = untreated enzyme, 0 = substrate-free blank. P34949. 0.34% of 190,000 active;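 active = activation factor of 2 or more at 20 µM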
#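 Material: human phosphomannose isomerase with PGI, G6PDH, diaphorase coupling enzymes. Quantity: 15 ng/mL PMI. Medium: HEPES pH 7.4 buffer with MgCl2 and Tween-20. Reagent: Near-saturating mannose-6-phosphate, 1.0 mM. Compound: 20 µM single dose. Times: enzyme reaction with compound 20 min at room temperature. Detection: resorufin fluorescence at Ex 544/Em 590 nm.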
# ROMK mod: modulators of human ROMK potassium channel; B-score at 10 µM; Tet-inducible ROMK, thallium flux fluorescence; actives lie on both sides; 2% of 130,000 active;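 active = signal ratio slope over the read window, or its plate-corrected B-score, at least 3 SD from the plate mean, either direction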;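 also: B-score of the F/F0 ratio slope over 7 to 12 s after thallium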
# Target sequence (P48048 whole entry, looked up): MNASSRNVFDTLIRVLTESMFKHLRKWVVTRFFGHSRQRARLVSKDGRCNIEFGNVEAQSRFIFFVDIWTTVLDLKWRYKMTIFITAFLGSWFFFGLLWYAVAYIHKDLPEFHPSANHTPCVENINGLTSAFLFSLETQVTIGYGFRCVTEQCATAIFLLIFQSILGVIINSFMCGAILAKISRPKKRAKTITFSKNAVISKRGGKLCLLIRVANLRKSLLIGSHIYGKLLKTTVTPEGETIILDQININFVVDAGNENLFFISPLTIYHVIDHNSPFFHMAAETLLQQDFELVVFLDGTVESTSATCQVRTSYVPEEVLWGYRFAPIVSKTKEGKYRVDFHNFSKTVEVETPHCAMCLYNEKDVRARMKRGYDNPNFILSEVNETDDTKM
# ABCG2 block: inhibitors of human ABCG2 transporter, ABCB1 counter-screen; inhibition, % at 6.6 µM; IgMXP3 cells, JC-1 efflux, flow cytometry; 0.1% of 190,000 active; Q9UNQ0;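 active = inhibition above 80%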;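 also: 0% = DMSO and 100% = nicardipine control wells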
#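 Assay system – ABCG2 IgMXP3 and barcoded ABCB1 CCRF-Adr cell mix · Input – 3 million cells/mL in well · Reagent – JC-1 fluorescent substrate · Compound – single test compound dose, 6.6 µM final · Timing – 10 min exposure at 25 °C with rotation, no wash · Detection – flow cytometry of retained JC-1 fluorescence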
# ABCB1 inh: blocks JC-1 efflux by human ABCB1 transporter. inhibition, % at 6.6 µM. P08183. CCRF-Adr cells, flow cytometry. 0.067% of 190,000 active; in the data active = inhibition above about 40%;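 also: 0% = vehicle and 100% = reference inhibitor; higher value means more JC-1 retained so stronger ABCB1 efflux block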
# Cl transport mod: modulators of human KCC2 chloride dependent transport; B-score of Tl+ flux slope (higher = more flux/activation; lower = inhibition) at 10 µM; KCC2 cells, thallium flux FluoZin-2 fluorescence; AID 1456; Q9H2X9; 2.2% of 190,000 active;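 active = thallium flux slope and its plate-corrected score both differing from the plate sample mean at a set confidence after two filtering rounds, in either direction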;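 also: slope of fluorescence scaled to starting intensity during 10 to 20 s after thallium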
# PMI act: increases human mannose-6-phosphate isomerase activity | P34949 | AID 1214 | purified human PMI, coupled resazurin fluorescence, 20 min; active compounds read high; 1 = vehicle control, 0 substrate-free wells | activation factor at 20 µM | 0.005% of 190,000 active;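 active = activation factor of 2 or more at 20 µM, relative to plate controls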
# ROMK retest: confirmation of human ROMK potassium channel modulators | ROMK thallium flux, fluorescence ratio; active compounds read low | normalized thallium flux (F/F0 slope) at 10 µM | shares compounds with ROMK mod | 54% of 3,000 active;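 active = Flux at 10 µM at least 3 SD below or above vehicle control mean in one or both replicates; inconclusive = no clear call, values can overlap the other calls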
# * hit, by the source's call; ? = inconclusive; / = not tested or not shown.
SMILES,PMI act satM6P,ROMK mod,ABCG2 block,ABCB1 inh,Cl transport mod,PMI act,ROMK retest
COc1ccc(/C=N/NC(=O)c2ccccc2)cc1CN1CCN(c2ccc(F)cc2)CC1,1,0.32,2,6,-0.0065,1.1,/
COc1ccccc1C(=O)Nc1ccc2c(c1)nc1n2CCN(Cc2ccccc2)C1,1.4,0.59,3,3,-0.48,1.5,/
CCn1c(=O)cc(SCC(=O)NCc2ccco2)c2ccccc21,1,3.5*,4,1,-0.078,1,0.085
COc1ccc(Cl)cc1NC(=S)N1CCCC1,0.8,1.6,9,1,0.75,0.9,/
Cc1cc([N+](=O)[O-])ccc1NC(=O)C(C)N1CCN(c2ccccn2)CC1 (configuration not stated),0.9,-0.75,2,0,-0.4,0.8,/
COCCOC(=O)c1cc(C(=O)c2cc(Cl)ccc2O)coc1=N,1,-0.5,4,1,-0.43,1,/
O=C(Nc1ccc2oc(=O)ccc2c1)c1cc([N+](=O)[O-])ccc1N1CCOCC1,0.8,-7.3*,3,0,-0.63,0.9,0.031*
COc1ccccc1CN=Cc1[nH]c2ccc(Br)c(Cl)c2c1O,1.3,-3.6*,0,1,-0.6,1.1,0.044*
CC(C)(C)Nc1nc(Cl)nc(NC(C)(C)C)n1,1,/,13,0,0.66,0.9,/
O=C(NCCN1CCOCC1)c1ccccc1[N+](=O)[O-],1.1,3.1*,2,0,/,1,0.089
Cc1cccc(NS(=O)(=O)c2ccc3[nH]c(=O)cc(C(=O)OC(C)C(=O)Nc4ccc([N+](=O)[O-])cc4)c3c2)c1 (configuration not stated),0.9,-3.1*,-2,-1,-0.84,0.9,?
Cc1ccc2cccc(S(=O)(=O)N3CCCc4ccccc43)c2n1,0.9,-1.3,6,1,-0.34,0.9,/
O=C(c1ccc(Br)cc1)c1cc([N+](=O)[O-])ccc1N1CCOCC1,1,4.5*,4,1,-0.35,1,0.096
COc1cc(S(=O)(=O)N2CCOCC2)ccc1NC(=O)COC(=O)c1ccccn1,1,0.33,3,0,0.33,0.9,/
COc1ccc(-n2c3c(cc(C(=O)N4CCN(CCO)CC4)c2=O)C(=O)CC(C)(C)C3)cc1,1,-0.02,1,0,/,0.9,/
CC1(C)CC(O)(CNCc2ccc3c(c2)OCO3)CCO1 (configuration not stated),1,/,4,1,1.2,1.1,/
O=C(COc1ccccc1[N+](=O)[O-])NCCC1=CCCCC1,0.9,-0.77,2,0,0.19,1,/
COC(=O)c1ccc(S(=O)(=O)c2ccccc2)c(N)c1,1,/,3,1,-0.056,0.9,/
CSS(=O)(=O)c1cccc2cccnc12,/,/,/,/,2.8,/,0.09
O=C(NCC(c1cccs1)N1CCOCC1)c1ccccc1NS(=O)(=O)c1ccc(Cl)cc1 (configuration not stated),1.1,/,3,2,-0.62,1,/
CCCCCCCCCn1c2c(c(=N)c3c1CCC3)CCC2,1,/,-2,0,0.082,1,0.043*
CCc1ccc(/C=C2\Oc3c(ccc(O)c3CN3CCN(CCO)CC3)C2=O)cc1,/,/,/,/,-0.95,/,0.049*
COc1ccc(N=C2S/C(=C\c3ccc(OCC(=O)O)cc3)C(=O)N2CCc2c[nH]c3ccccc23)cc1,1.1,8.5*,-2,0,-0.56,1.1,0.12*
O=C(Cc1ccccc1)Nc1ccc(N2CCOCC2)cc1,1,-2*,1,0,0.33,1,0.074
COc1ccc(C(=O)NN(C)c2nc(-c3ccccc3)nnc2C(F)(F)F)cc1,1,-0.2,4,0,/,1,/
SMILES,PMI act satM6P,ROMK mod,ABCG2 block,ABCB1 inh,Cl transport mod,PMI act,ROMK retest
O=C(Cc1cc(C(=O)O)c2ccccc2n1)Nc1ccccc1,1.1,0.82,2,-1,0.19,1.2,/
Cc1ccsc1/C=C(\C#N)C(=O)NCCCN1CCOCC1,0.9,-0.32,2,1,0.16,1,/
CCn1c(SCc2nc3ccccc3s2)nnc1-c1ccccc1,1,-0.48,2,1,0.21,0.9,/
CCN(C(=O)COC(=O)c1ccc(S(=O)(=O)N2CCCc3ccccc32)cc1)C1CCS(=O)(=O)C1 (configuration not stated),0.9,1.1,6,2,-0.11,0.9,/
CCCc1n[nH]c(=S)n1Cc1ccco1,/,/,/,/,1.7,/,/
Cc1ccc(N/C(N)=N/c2nc(C)cc(N3CCCCC3)n2)c(C)c1,1,-0.78,0,2,-1.1,1.1,/
O=C(CCCCN1CCCCC1)c1ccc2c(c1)Cc1ccccc1-2,1.1,-4.5*,-1,0,0.19,1.1,0.064*
CC(=O)/C(=C/c1ccccc1)C(=O)Nc1ccccc1C,1,-3.6*,0,0,0.27,1.1,0.048*
O=C(c1cccs1)c1no[n+]([O-])c1C(=O)c1cccs1,1,/,-1,0,-3.7,1,0.028*
C(#CCN1CCC(Cc2ccccc2)CC1)COCCOCc1ccccc1,1,-3*,2,1,-1.2,0.8,0.063*
OCC1(CCOc2ccccc2)CCN(C2Cc3ccccc3C2)CC1,1,-3*,1,2,0.25,0.9,0.058*
CCOCCCNC(=O)c1ccc2c(c1)N=C(CC)c1cc(Br)ccc1S2,0.9,4.1*,10,2,-0.75,0.9,0.084
COc1cc(CC(=O)OCC(=O)Nc2sccc2C(N)=O)cc(OC)c1OC,0.9,-2.5,2,0,-1.7,0.9,0.062*
Cc1sc(NC(=S)NC(=O)c2ccccc2)c(C#N)c1C,/,-0.82,/,/,0.067,/,/
COc1cc(NC(=O)c2cccc(Br)c2)nc(OC)n1,0.9,/,4,0,0.39,0.9,/
O=C(c1ccco1)N1CCN(C/C=C/c2ccccc2)CC1,0.9,/,8,1,/,0.9,/
COc1ccccc1N1CCN(C(=O)c2cc(-c3ccc(C)cc3)on2)CC1,0.9,-1.4,3,1,-0.4,0.8,/
Cc1cc(CNCc2c(C(=O)N3CCCCCCC3)nc3ccc(Cl)cn23)nn1C,1.1,1.9*,5,0,0.068,1,0.081
COc1cccc(CNCCc2c[nH]c3ccccc23)c1OCc1ccccc1,1,/,26,3,0.58,1,0.059*

# Screens from PubChem BioAssay.
